Assay results from different studies.
Compare with care: the assays were run in different laboratories.
Target: cAMP-dependent protein kinase catalytic subunit alpha (PRKACA, Homo sapiens, UniProt P17612)

Compound	observed	mode	technique	tested at	endpoint	value
CCCOc1ccc([C@H]2[C@H](C(=O)O)[C@@H](c3ccc4c(c3)OCO4)CN2CC(=O)Nc2c(CC)cccc2CC)cc1	cell-free assay	–	competition with immobilised ligand	1 µM	remaining binding	100%
Nc1ncnc2occ(-c3ccc(NC(=O)Nc4cc(C(F)(F)F)ccc4F)cc3)c12	enzyme activity	inhibitor	–	20 µM	remaining activity	12%
O=C1Nc2ccc(Cl)cc2C1=Cc1cc(Cl)c(O)c(Cl)c1	cell-free assay	–	–	0.5 µM	remaining signal	101%
Cc1cnn2ncc(-c3ccnc(N(C)C)n3)c2c1	cell-free assay	–	–	1 µM	remaining signal	100%
Cn1c2c(Cl)c(Cl)ccc2c2cn[nH]c(=O)c21	thermal stability	–	DSF	10 µM	ΔTm	0.6 °C
O=C(CSc1nc2nccnc2c(=O)n1CCc1ccccc1)Nc1nccs1	enzyme activity	inhibitor	–	10 µM	inhibition	6%
Cc1ccc(C(=O)Nc2ccc(CN3CCN(C)CC3)c(C(F)(F)F)c2)cc1C#Cc1cnc2cccnn12	enzyme activity	inhibitor	–	23.5 nM	remaining activity	53%
COc1cc2ncnc(Nc3ccc(F)c(Cl)c3)c2cc1OCCCN1CCOCC1	cell-free assay	–	–	0.5 µM	remaining signal	96.3%
Cc1ccc(C(=O)NCc2ccsc2)cc1C#Cc1cn(C(C)C)c2ncnc(N)c12	enzyme activity	inhibitor	–	1 µM	activity vs control	103%
CCN(CC)CCNC(=O)c1c(C)[nH]c(/C=C2\C(=O)Nc3ccc(F)cc32)c1C	enzyme activity	inhibitor	–	10 µM	inhibition	59%
Nc1nc(Nc2ccccc2)sc1C(=O)c1c(F)cccc1F	enzyme activity	inhibitor	–	10 µM	remaining activity	90%
Oc1cccc(-c2nc(N3CCOCC3)c3oc4ncccc4c3n2)c1	enzyme activity	inhibitor	–	10 µM	remaining activity	100%
Cn1c2c(c3ccc(Cl)c(Cl)c31)C(C#N)C1(CCCC1)NC2=O (stereo not shown)	thermal stability	–	DSF	10 µM	ΔTm	-0.6 °C
CC(C)(C)C(=O)c1sc(NC2CCCCC2)nc1N	enzyme activity	inhibitor	–	10 µM	remaining activity	106%
CC1(C)NC(=O)c2[nH]c3c(Cl)c(Cl)ccc3c2C1C#N (stereo not shown)	thermal stability	–	DSF	10 µM	ΔTm	1 °C
CN(c1ncccc1CNc1nc(Nc2ccc3c(c2)CC(=O)N3)ncc1C(F)(F)F)S(C)(=O)=O	enzyme activity	inhibitor	–	1 µM	inhibition	78.4%
CN(C)C1CCN(CC#Cc2nn(C3CCCC3)c3nc(NCc4ccccc4)ncc23)C1 (stereo not shown)	enzyme activity	inhibitor	FRET	1 µM	inhibition	6%
COc1cc(Cl)c(C(=O)N[C@@H](CN[C@H]2CC[C@@H](N)CC2)Cc2ccc(C#N)cc2)cc1-c1ccc(CN[C@H](C)c2ccc(C)cc2)o1	enzyme activity	inhibitor	–	1 µM	remaining activity	106%
CCOC(=O)c1cc2cc(-c3cc(C(=O)NCc4ccc(C(=O)O)cc4)nn3C)ccc2[nH]1	cell-free assay	–	competition with immobilised ligand	0.1 µM	remaining binding	85%
FC(F)c1nc2ccccc2n1-c1nc(N2CCOCC2)nc(N2CCOCC2)n1	enzyme activity	inhibitor	–	10 µM	remaining activity	76%
NS(=O)(=O)c1cc(NC(=O)Cc2ccccc2)ccc1Oc1cccc(Cl)c1	cell-free assay	–	competition with immobilised ligand	1 µM	remaining binding	94%
Cc1ccc(NC(=O)c2ccc(C)c(C(F)(F)F)c2)cc1C#Cc1nn(C2CCC(O)CC2)c2ncnc(N)c12 (stereo not shown)	cell-free assay	inhibitor	–	10 µM	remaining signal	60%

Compound	observed	mode	technique	tested at	endpoint	value
Cc1cc(-n2nc(Cc3cc(F)cc(C(F)(F)F)c3)nc2C)ccc1C(N)=O	cell-free assay	–	competition with immobilised ligand	1 µM	remaining binding	100%
Cn1c2c(Cl)c(Cl)ccc2c2cc[nH]c(=O)c21	thermal stability	–	DSF	10 µM	ΔTm	0.8 °C
O=C1NC(=O)c2cc(Nc3ccc(F)cc3)c(Nc3ccc(F)cc3)cc21	cell-free assay	inhibitor	–	0.5 µM	remaining signal	94.5%
Cc1sc(C(=O)NC2COC2)cc1-n1cc(NC(=O)Nc2c(F)cccc2Cl)cn1	enzyme activity	inhibitor	–	10 µM	remaining activity	94.5%
CN(C)c1ncnc(-c2ccc3nc(Nc4cc(CN5CCN(C(=O)CC(F)(F)F)CC5)ccn4)[nH]c3c2)c1Cl	cell-free assay	–	competition with immobilised ligand	1 µM	remaining binding	100%
Cn1cnc(Br)c1C1=CN(c2ncnc3[nH]cnc23)CCS1	enzyme activity	inhibitor	radiometric	50 nM	inhibition	21.5%
CC(C)(O)[C@H]1CC[C@H](Nc2ccc3ncc(-c4cccc(C(F)(F)F)c4)n3n2)CC1	enzyme activity	inhibitor	–	1 µM	remaining activity	99.4%
Cc1ccc(Nc2nccc(N(C)c3ccc4c(C)n(C)nc4c3)n2)cc1S(N)(=O)=O	enzyme activity	inhibitor	–	10 µM	inhibition	19%
CCN(CC)c1ccc(C2=NNC(=O)CC2C)cc1[N+](=O)[O-] (stereo not shown)	enzyme activity	inhibitor	–	10 µM	remaining activity	100%
COc1cc2ncnc(Nc3ccc(Oc4ccccc4)c(C)c3C)c2cc1OC	enzyme activity	inhibitor	–	1 µM	inhibition	4%
CNCc1ccccc1-c1csc([C@@H](C)Nc2nc(C)nc3cc(OC)c(OC)cc23)c1	cell-free assay	–	competition with immobilised ligand	1 µM	remaining binding	100%
N[C@@H]1CCN(c2nccc(-c3cnn4ncccc34)n2)C1	cell-free assay	–	–	1 µM	remaining signal	96%
CC(C)(C)c1nc2c(s1)c1nc(N)ncc1c1ccc(NS(=O)(=O)c3c(F)cccc3F)c(F)c12	enzyme activity	inhibitor	radiometric	1 µM	remaining activity	104%
O=C(NCCCC1CCCCC1)c1ccc(CNC(=O)c2cnn(-c3ccccc3)c2C(F)(F)F)cc1	cell-free assay	–	competition with immobilised ligand	0.1 µM	remaining binding	100%
CC(C)c1ccc(NC(=O)c2cccs2)c(-c2nc3ccccc3[nH]c2=O)c1	enzyme activity	inhibitor	–	1 µM	activity vs control	108%
Cn1c2c(c3ccc(Cl)c(Cl)c31)C(C#N)C1(CCOCC1)NC2=O (stereo not shown)	thermal stability	–	DSF	10 µM	ΔTm	0.1 °C
COc1cc(Nc2cnc(C#N)c(O[C@H](C)CN(C)C)n2)ncc1-c1cnn(C)c1	enzyme activity	inhibitor	radiometric	1 µM	remaining activity	104%
CCCCN(CCCC)C(=O)CN1C[C@H](c2cc(OC)c3c(c2)OCO3)[C@@H](C(=O)O)[C@@H]1CC(C)(C)CCC	cell-free assay	–	competition with immobilised ligand	1 µM	remaining binding	100%
FC(F)(F)Oc1cccc(-c2cnc3ccc(-c4ccncc4)nn23)c1	enzyme activity	inhibitor	radiometric	1 µM	activity vs control	95%
CN(C)CCCn1cc(C2=C(c3c[nH]c4ccccc34)C(=O)NC2=O)c2ccccc21	cell-free assay	–	–	0.5 µM	remaining signal	72%
Cc1cc(NC(=O)c2cccc3cc(-c4cccc5[nH]nc(N)c45)ccc23)ccc1F	enzyme activity	inhibitor	–	0.1 µM	activity vs control	100%
